19 molecules from ChEMBL document CHEMBL1142496, “Studies on enzyme-cleavable dialkoxymethyl-cyclosaligenyl-2',3'-dideoxy-2',3'-didehydrothymidine monophosphates” (J Med Chem, 2008) can be followed below.

The subject of data set [1] is Human immunodeficiency virus 2. Kind of data set: Antiviral activity against HIV2 in thymidine kinase deficient human CEM/TK- cellss. It is filed as functional, organism-based. The settings on record: Human immunodeficiency virus 2, CEM-TK(-). The gist of the method:
(§1)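 Anti-HIV assay in T-lymphocytes: wild-type CEM/0 cells infected with HIV-1 or HIV-2, and thymidine kinase-deficient CEM/TK⁻ cells infected with HIV-2. Cells grown in RPMI-1640 with 10% heat-inactivated fetal calf serum. Read-out is the 50% effective concentration, given as the mean of two to three independent experiments.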

Data set [2] is described as follows: Cytostatic activity against human wild type CEM/0 cellss. It is filed as cell-based, CCRF-CEM. Particulars: wild-type CEM/0 cells. The gist of the method:
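Cytostatic activity on T-lymphocyte CEM cultures, reported as the 50% cytostatic concentration.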

In data set [3] the test system is Human immunodeficiency virus 1. Put plainly: Antiviral activity against HIV1 in human wild type CEM/0 cellss. It is filed as functional, organism-based. Particulars: Human immunodeficiency virus 1, CCRF-CEM. The gist of the method: as §1
A short description of data set [4]: Stability in aqueous 25 mM phosphate buffer at pH 7.6 assessed as hydrolysis half life. It is filed as physicochemical. The gist of the method:
(§2)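 Chemical stability in aqueous 25 mM phosphate buffer at pH 7.3 or 7.6. Triester cleavage followed by HPLC; half-life refers to disappearance of the intact triester.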

Data set [5] can be described thus: Stability in RPMI-1640 medium containing 10% heat inactivated fetal calf serum at pH 7.6 assessed as hydrolysis half life. It is filed as physicochemical. The settings on record: cattle, RPMI-1640 medium with 10% heat-inactivated fetal calf serum. The gist of the method:
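Stability in RPMI-1640 culture medium with 10% fetal calf serum heat-inactivated for 30 min at 56 °C (pH 7.6). Handled like the cell-extract incubations, with medium in place of extract; triester half-life and formyl-product formation followed by HPLC.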

In data set [6] the test system is Human immunodeficiency virus 2. Put plainly: Antiviral activity against HIV2 in human wild type CEM/0 cellss. It counts as functional, organism-based. Particulars: Human immunodeficiency virus 2, CCRF-CEM. The gist of the method:
as §1

Data set [7] is described as follows: Stability in aqueous 25 mM phosphate buffer at pH 7.3 assessed as hydrolysis half life. It counts as physicochemical. A digest of the protocol:
as §2

The subject of data set [8] is Human immunodeficiency virus. Kind of data set: Antiviral activity against HIV. It is filed as functional, organism-based. Particulars: Human immunodeficiency virus 1. A digest of the protocol:
as §1

Data set [9] can be described thus: Stability in human CEM cells extracts at pH 6.9 assessed as hydrolysis half life. It is filed as ADME, CCRF-CEM. The settings on record: CEM cell extracts. The gist of the method: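 Enzymatic stability assay: triesters incubated in CEM cell extracts (pH 6.9) over varied incubation times. Acetic acid was not used to stop the reaction for acid-sensitive compounds. Samples analysed by HPLC to give the half-life of triester cleavage.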

In general, EC50 refers to the concentration needed to bring the measured effect to its halfway point. For orientation: CC50 means the concentration giving 50% cytotoxicity. A higher CC50 goes with lower toxicity to the cells. One may read the half-life as the time needed for the level to fall by half in the phase considered.

On to `Cc1cn([C@H]2C=C[C@@H](COP3(=O)OCc4cc(C=O)cc(C(C)(C)C)c4O3)O2)c(=O)[nH]c1=O` (stereo not given in full), for which the 50% effective concentration (EC50) in data set [1] worked out at 15 µM; in [3], 0.39 µM; in data set [6], 1 µM. In data set [2], this molecule yielded a CC50 of 33 µM. Besides, the half-life in data set [4] is 1.1 h; in data set [5], 1.5 h; in [7], 1 h.

Regarding `Cc1cc(C=O)cc2c1OP(=O)(OC[C@@H]1C=C[C@H](n3cc(C)c(=O)[nH]c3=O)O1)OC2` (stereo not given in full), the EC50 in data set [1] was found to be 4.5 µM; in data set [3] it was 0.45 µM; in [6], 1.27 µM. The cytotoxic concentration (CC50) in data set [2] is 82 µM. Besides, the half-life in data set [4] is 0.35 h; in data set [5], 0.7 h.

For the molecule `Cc1cccc2c1OP(=O)(OC[C@@H]1C=C[C@H](n3cc(C)c(=O)[nH]c3=O)O1)OC2` (stereo not given in full), the midpoint of the response in data set [8], the EC50, lay at 0.1 µM.

On to `CC(=O)OC(OC(C)=O)c1cc2c(c(C(C)(C)C)c1)OP(=O)(OC[C@@H]1C=C[C@H](n3cc(C)c(=O)[nH]c3=O)O1)OC2` (stereo not given in full), for which the EC50 in data set [1] was determined as 0.78 µM; in data set [3] it was 0.65 µM; in [6] it was 0.8 µM. Further, it took 19 µM to reach half-maximal cytotoxicity in data set [2] (CC50). For the same molecule, the half-life in [9] was 0.15 h; in data set [4], 2.6 h; in data set [5], 2.8 h; in [7], 7.9 h.

As to `CC(=O)OC(OC(C)=O)c1cc(C)c2c(c1)COP(=O)(OC[C@@H]1C=C[C@H](n3cc(C)c(=O)[nH]c3=O)O1)O2` (stereo not given in full), the EC50 turned out to be 6.3 µM in [1], 0.5 µM in data set [3] and 0.7 µM in data set [6]. The molecule further returned a half-maximal cytotoxic concentration (CC50) in [2] of 44 µM. Also, the half-life in [4] is 1.9 h; in data set [5], 1.5 h.

Regarding `Cc1cn([C@H]2C=C[C@@H](CO[P@@]3(=O)OCc4cc(C(OC(=O)C(C)C)OC(=O)C(C)C)cc(C(C)(C)C)c4O3)O2)c(=O)[nH]c1=O`, the values for the EC50 in data set [1], in data set [3] and in [6] were 3.6 µM, 0.89 µM and 1.9 µM, respectively. The CC50 in data set [2] was found to be 40 µM. Also, the half-life was 0.8 h in data set [9], 2.9 h in [4], 4.5 h in data set [5] and 3.8 h in data set [7].

With `CC(=O)OC(OC(C)=O)c1cc2c(c(C(C)(C)C)c1)O[P@](=O)(OC[C@@H]1C=C[C@H](n3cc(C)c(=O)[nH]c3=O)O1)OC2`, the results for the concentration for a half-maximal effect (EC50) in data set [1], in data set [3] and in data set [6] were 0.29 µM, 0.54 µM and 0.75 µM, respectively. The molecule also showed a CC50 in [2] of 17 µM. Besides, the half-life was 0.3 h in [9], 2.7 h in data set [4], 2.9 h in data set [5] and 7.9 h in data set [7].

Consider `CC(=O)OC(OC(C)=O)c1cc2c(c(C(C)(C)C)c1)O[P@@](=O)(OC[C@@H]1C=C[C@H](n3cc(C)c(=O)[nH]c3=O)O1)OC2`, for which the figures for the concentration giving a half-maximal response (EC50) in data set [1], in data set [3] and in data set [6] were 3.9 µM, 1.1 µM and 0.84 µM, respectively. Besides, the half-maximal cytotoxic concentration (CC50) in data set [2] turned out to be 51 µM. For the same molecule, the half-life is 0.15 h in [9], 2.4 h in data set [4], 2.8 h in data set [5] and 8.3 h in [7].

Take `Cc1cn([C@H]2C=C[C@@H](CO[P@@]3(=O)OCc4cc(C=O)cc(C(C)(C)C)c4O3)O2)c(=O)[nH]c1=O`: the EC50 in [1] came out at 10 µM; in [3], 0.81 µM; in data set [6], 1.4 µM. For the same molecule, the midpoint of cytotoxicity in data set [2], the CC50, lay at 41 µM. For the same molecule, the figures for the half-life in [4], in data set [5] and in data set [7] were 0.3 h, 1.6 h and 1 h, respectively.

`Cc1cn([C@H]2C=C[C@@H](CO[P@]3(=O)OCc4cc(C=O)cc(C(C)(C)C)c4O3)O2)c(=O)[nH]c1=O`: the values for the concentration for a half-maximal effect (EC50) in [1], in data set [3] and in [6] were 2.6 µM, 0.16 µM and 0.69 µM, respectively. The midpoint of cytotoxicity in data set [2], the CC50, lay at 27 µM. Moreover, the results for the half-life in data set [4], in data set [5] and in data set [7] were 1.3 h, 1.7 h and 1.3 h, respectively.

With `Cc1cn([C@H]2C=C[C@@H](COP3(=O)OCc4cc(C(C)(C)C)ccc4O3)O2)c(=O)[nH]c1=O` (stereo not given in full), in [7], the half-life is 7.2 h.

On to `Cc1cc(C=O)c2c(c1)COP(=O)(OC[C@@H]1C=C[C@H](n3cc(C)c(=O)[nH]c3=O)O1)O2` (stereo not given in full), for which the EC50 amounted to 29 µM in data set [1], 3.6 µM in [3] and 1.4 µM in data set [6]. Further, in data set [2], the half-maximal cytotoxic concentration (CC50) was found to be 29 µM. Moreover, the results for the half-life in data set [4], in [5] and in data set [7] were 0.3 h, 0.3 h and 0.25 h, respectively.

`CC(=O)OC(OC(C)=O)c1cc(C)cc2c1OP(=O)(OC[C@@H]1C=C[C@H](n3cc(C)c(=O)[nH]c3=O)O1)OC2` (stereo not given in full): the EC50 in data set [1] is 6.5 µM; in [3], 0.52 µM; in data set [6], 1 µM. In data set [2], this molecule showed a CC50 of 19 µM. Further, the half-life in data set [9] is 0.25 h; in data set [4], 1.1 h; in data set [5], 1.5 h; in data set [7], 3.2 h.

Turning to `Cc1cc(C(OC(=O)C(C)C)OC(=O)C(C)C)cc2c1OP(=O)(OC[C@@H]1C=C[C@H](n3cc(C)c(=O)[nH]c3=O)O1)OC2` (stereo not given in full), the half-maximal effective concentration (EC50) in [1] was greater than 10 µM; in data set [3] it was 1.6 µM; in data set [6], 0.95 µM. The molecule also displayed a CC50 in [2] of 20 µM. Besides, the half-life is 0.5 h in data set [9], 1.1 h in data set [4], 1.6 h in data set [5] and 1.3 h in data set [7].

For `Cc1cn([C@H]2C=C[C@@H](CO[P@]3(=O)OCc4cc(C(OC(=O)C(C)C)OC(=O)C(C)C)cc(C(C)(C)C)c4O3)O2)c(=O)[nH]c1=O`, the EC50 in data set [1] was determined as 1.4 µM; in data set [3], 0.72 µM; in [6], 0.85 µM. In data set [2], this molecule returned a CC50 of 14 µM. In addition, the half-life in [9] is 1 h; in data set [4], 2.5 h; in data set [5] it was 5.7 h; in [7] it was 3.3 h.

As for `Cc1cn([C@H]2C=C[C@@H](COP3(=O)OCc4cc(C(OC(=O)C(C)C)OC(=O)C(C)C)cc(C(C)(C)C)c4O3)O2)c(=O)[nH]c1=O` (stereo not given in full), the EC50 in data set [1] was 2.4 µM; in [3] it was 0.53 µM; in data set [6], 2 µM. For the same molecule, the half-maximal cytotoxic concentration (CC50) in data set [2] is 20 µM. The half-life in data set [9] is 1 h; in [4], 2.7 h; in [5], 5.9 h; in data set [7], 3.5 h.

In the case of `Cc1cn([C@H]2C=C[C@@H](COP3(=O)OCc4cc(C(C)(C)C)cc(C=O)c4O3)O2)c(=O)[nH]c1=O` (stereo not given in full), the values for the concentration giving a half-maximal response (EC50) in data set [1], in [3] and in data set [6] were 5.1 µM, 0.99 µM and 1 µM, respectively. The same molecule yielded a CC50 in [2] of 8.8 µM. The half-life in data set [4] is 0.1 h; in data set [5] it was 0.3 h; in data set [7], 0.25 h.

For `CC(=O)OC(OC(C)=O)c1cc(C(C)(C)C)cc2c1OP(=O)(OC[C@@H]1C=C[C@H](n3cc(C)c(=O)[nH]c3=O)O1)OC2` (stereo not given in full), the EC50 in data set [1] worked out at 7.3 µM; in [3], 0.72 µM; in data set [6] it was 1 µM. In addition, the midpoint of cytotoxicity in data set [2], the CC50, lay at 7.9 µM. The half-life was less than 0.1 h in data set [9], 1.2 h in [4], 1.9 h in data set [5] and 3.7 h in data set [7].

As for `Cc1cn([C@H]2C=C[C@@H](CO)O2)c(=O)[nH]c1=O` [STAVUDINE], the values for the EC50 in data set [1], in data set [3] and in [6] were 62 µM, 0.86 µM and 1.9 µM, respectively. Moreover, the midpoint of cytotoxicity in data set [2], the CC50, lay at 182 µM.
